Assay outcomes from PubChem BioAssay.
FID counter – displaces DNA intercalator in HCV helicase counter-screen; inhibition, % at 7.9 µM; 0.17% of 290,000 active; DNA fluorescent intercalator displacement, fluorescence; in the data active means inhibition above about 37%;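 further: higher means more ethidium bromide displaced from hairpin DNA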
HCV NS3 hel inh – HCV NS3 helicase inhibition; NS3 helicase DNA unwinding, Cy5 molecular beacon fluorescence; inhibition, % at 10.9 µM; 0.56% of 290,000 active; AID 1800;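 active means inhibition above the mean of all tested compounds plus 3 SD, set per campaign, cut at about 35% in these data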
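System: Hepatitis C virus NS3 helicase domain fragment enzyme | Reagent: Annealed dual-labelled DNA beacon duplex, ATP-started | Compound dosing: 10.9 µM single point, 0.8% DMSO | Incubation: 1 h reaction at 25 °C, ATP-initiated | Technique: Cy5 fluorescence | Evaluation: Percent inhibition from t60/t0 fluorescence ratio | Benchmarks: Low DMSO, high thioflavine S at 110 µM | Replication: Singlicate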
MEKK2mut PB1 HTS – signal of MEK5 binding to mutant human MEKK2 PB1 domain; AID 1530; bead flow cytometry, Alexa488-MEK5 binding to MEKK2 mutant; percent response, % at 10 µM; 0.35% of 290,000 active; in the data active means percent response above about 24%, passing the limit was not always enough
T cruzi repl – blocks replication of Trypanosoma cruzi | T. cruzi beta-gal in NIH3T3, luminescence, 90 h | inhibition, % (no concentration beside the values) | 1.4% of 300,000 active | AID 1885;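 active means mean inhibition across valid replicates above about 55%, limit read from the data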;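 further: signal also drops with host cell toxicity which is not excluded here; higher percent means less beta-gal luminescence so fewer parasites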
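assay system = mouse NIH/3T3 fibroblasts infected with β-gal-expressing T. cruzi Tulahuen C4 | input = 5,000 NIH/3T3 host cells per well | buffer or medium = DMEM plus 2% FBS | timing = 3 h host attachment, then at least 90 h co-culture | measured by = GalScreen luminescence, 60 min | evaluation = luminescence reflecting intracellular parasite burden, expressed as percent inhibition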
MEKK3 PB1 HTS – MEKK3-MEK5 PB1 interaction, increase or decrease. Q99759. bead-based flow cytometry, Alexa488-MEK5 binding to MEKK3; actives lie on both sides; 0 = blocked by unlabeled MEK5, 100 = vehicle. binding response (% of control), % at 10 µM. 1.4% of 290,000 active. AID 1529;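 active means binding response more than 3 SD above or below the average of its plate-row segment, actives on both sides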;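 further: Alexa488 bead fluorescence after subtracting the streptavidin-only scavenger bead signal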
Target sequence (Q99759 whole entry, looked up): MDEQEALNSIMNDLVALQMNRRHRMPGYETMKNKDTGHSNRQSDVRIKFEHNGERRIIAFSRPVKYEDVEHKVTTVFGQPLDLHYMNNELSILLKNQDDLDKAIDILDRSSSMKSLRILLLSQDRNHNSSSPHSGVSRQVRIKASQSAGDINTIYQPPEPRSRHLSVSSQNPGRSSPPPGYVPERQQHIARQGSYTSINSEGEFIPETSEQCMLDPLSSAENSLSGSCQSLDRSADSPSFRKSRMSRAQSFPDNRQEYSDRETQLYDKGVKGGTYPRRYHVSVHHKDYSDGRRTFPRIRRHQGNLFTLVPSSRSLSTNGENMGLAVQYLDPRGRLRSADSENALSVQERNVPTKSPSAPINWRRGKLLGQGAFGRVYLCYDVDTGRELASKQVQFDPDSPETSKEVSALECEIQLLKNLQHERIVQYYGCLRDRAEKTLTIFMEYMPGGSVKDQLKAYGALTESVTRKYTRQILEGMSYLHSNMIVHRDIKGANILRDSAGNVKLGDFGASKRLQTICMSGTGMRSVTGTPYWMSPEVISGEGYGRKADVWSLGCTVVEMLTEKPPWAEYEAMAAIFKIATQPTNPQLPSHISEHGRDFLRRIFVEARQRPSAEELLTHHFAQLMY
MEKK2wt PB1 HTS – raises or lowers MEK5 binding to wildtype human MEKK2 PB1 domain | bead flow cytometry, Alexa488-MEK5 binding to MEKK2 WT; actives lie on both sides | binding response (% of control), % at 10 µM | 1.1% of 290,000 active | AID 1531; in the data active means binding response below about 67% or above about 130%
Hits are given with their value; i = inactive; nt = no result shown; [ ] = remark or other dose. Compounds with a hit are over-represented: about 4.1% of the library has one in this group of screens.

SMILES | FID counter | HCV NS3 hel inh | MEKK2mut PB1 HTS | T cruzi repl | MEKK3 PB1 HTS | MEKK2wt PB1 HTS
CCC1CCCCN1CCCNC(=O)c1ccc2c(c1)c(C)c(C)n2C (configuration not stated) | i | i | i | i | i | 158
COc1ccccc1C(=O)NC(=O)COC(=O)c1nc(Cl)ccc1Cl | nt | nt | nt | i | nt | nt
CC(=Nc1ccc(Br)cc1)c1sc2ccccc2c1O | i | i | i | 60 | i | i
O=C(N/N=C/c1ccc([N+](=O)[O-])o1)c1ccccc1-n1cccc1 | i | i | i | 67 | i | i
CC(=O)Cn1cnc2c(cnn2-c2ccc(C)c(C)c2)c1=O | i | i | i | i | i | i
CCN(CC)CCCNC1=C(Cl)C(=O)c2ccccc2C1=O | i | i | i | 79 | i | i
CC1CN(C(=O)COc2coc(CN3CCc4ccccc4C3)cc2=O)CC(C)O1 (configuration not stated) | nt | nt | nt | i | nt | nt
Cc1ccc2nc3c(cc2c1)c(NC(=O)C(C)(C)C)nn3CC(C)C | i | i | i | i | i | i
CC(=O)Nc1nc(C)c(-c2csc(Nc3cccc([N+](=O)[O-])c3)n2)s1 | i | i | i | 55 | i | i
CCN1CCN(C(c2nnnn2Cc2ccc3c(c2)OCO3)C(C)C)CC1 (configuration not stated) | i | i | i | i | i | i
Cc1cc2c(=O)n(Cc3ccco3)c(SCC(=O)N3CCCc4ccccc43)nc2s1 | i | i | i | i | i | i
COc1ccc(C2CC(c3cccs3)=NN2C(=O)CSc2nc(=O)n3ccc(C)cc3n2)cc1 (configuration not stated) | nt | nt | nt | i | nt | nt
CCn1c(N2CCN(CC(=O)c3ccc(OC)cc3)CC2)nc2ccccc21 | i | i | i | nt | 2.0[inhibitor] | 2.0[inhibitor]
C/C(=N\NC(=O)c1ccccc1C)c1cccnc1 | i | i | i | i | i | i
CN(C)c1ccc(/C=c2/sc3n(c2=O)NC2(c4ccccc4)N(C)C(=O)N(C)C2(c2ccccc2)N=3)cc1 (configuration not stated) | i | i | i | i | i | i
CCC(C)NCCOCCOc1ccc(Cl)c(C)c1C (configuration not stated) | i | i | i | 59 | i | i
COc1ccccc1NC(=S)NC(=O)/C=C/c1ccco1 | i | i | i | i | i | i
CC(C)N=C(NS(=O)(=O)c1ccc(Br)cc1)c1ccc(Cl)cc1 | i | i | i | i | i | i
COc1ccccc1NS(=O)(=O)c1ccc2ccccc2c1 | i | i | i | i | i | i
COCCN1C(=O)C(=O)/C(=C(/O)c2ccc(S(=O)(=O)N3CCOCC3)cc2)C1c1cccc([N+](=O)[O-])c1 (configuration not stated) | i | i | i | i | i | i
COc1cccc(-c2nc(N3CCN(C)CC3)c3ccccc3n2)c1O | i | i | i | 55 | i | i
O=C(Cn1c(=O)n(Cc2ccco2)c(=O)c2c3c(sc21)CCCCC3)c1ccccc1 | i | i | i | i | i | i
O=C(CCCC1=NS(=O)(=O)c2ccccc2N1)Nc1ccccc1 | i | i | i | i | i | i
O=C(Nc1nc(-c2ccccc2)cs1)c1ccc(N2CCOCC2)c([N+](=O)[O-])c1 | i | i | i | 55 | i | i
CCOC(=O)C1=C(c2ccccc2)NC(SCC(=O)Nc2ccc(C)cc2)=C(C#N)C1c1ccco1 (configuration not stated) | i | i | i | 64.8 | i | i
SMILES | FID counter | HCV NS3 hel inh | MEKK2mut PB1 HTS | T cruzi repl | MEKK3 PB1 HTS | MEKK2wt PB1 HTS
CCOC(=O)C1=C(C)Nc2nc3ccccc3n2C1c1ccc(O)cc1 (configuration not stated) | i | i | i | i | i | i
CC1CCN(C(=O)Cn2cnc3c2c(=O)n(C)c(=O)n3C)c2ccccc2S1 (configuration not stated) | i | i | i | i | i | i
COc1ccc(C2=NC(CO)(CO)CO2)cc1 | i | i | i | i | i | i
O=C(NCc1nnc2c(C(F)(F)F)cc(Cl)cn12)c1cccs1 | i | i | i | i | i | i
COc1ccc(C(C)C)cc1S(=O)(=O)N1CCC(C(=O)N2CCN(C)CC2)CC1 | i | i | i | i | i | i
Clc1nc2ccccc2cc1/C=N/Nc1nc2ccccc2[nH]1 | i | i | i | i | 156 | i
COc1ccc(C(=O)c2c(-c3cccc(C)c3)oc3ccc(N4CCOCC4)cc23)cn1 | i | i | i | i | i | i
Cc1sc2cc3c(c(C(=O)c4ccccc4)[n+]2c1C)-c1cccc2cccc-3c12 | i | i | i | 74 | i | i
c1cnc2ccc(C(c3nnnn3C3CCCCC3)N3CCCCC3)cc2c1 (configuration not stated) | i | i | i | i | i | i
CC1CCCN(S(=O)(=O)c2ccc3[nH]c4c(c3c2)CCCC4)C1 (configuration not stated) | i | i | i | i | i | i
CC(C)c1ccccc1OCC(O)CN1CCN(S(=O)(=O)c2ccc([N+](=O)[O-])cc2)CC1 (configuration not stated) | i | i | i | 55 | i | i
CCCC(=O)NC(c1ccccc1Cl)c1c(O)ccc2ccccc12 (configuration not stated) | i | i | i | i | i | i
Cc1ccc(-n2cc(CN(C)Cc3ncc[nH]3)c(-c3cccc(C)c3)n2)cc1 | i | i | i | 58.0 | i | i
O=S(=O)(NCC(c1cccnc1)N1CCN(c2ccc(F)cc2)CC1)c1ccc(F)cc1 (configuration not stated) | i | i | i | i | i | i
O=C(CCc1ccc(S(=O)(=O)N2CCOCC2)cc1)N1CCN(Cc2ccc3c(c2)OCO3)CC1 | i | i | i | i | i | i
COc1ccc(-n2c(-c3ccc(Br)cc3)c[n+]3c2CCCCC3)cc1 | i | i | i | 66 | i | i
CCCCCCCn1c2c(c(=N)c3ccccc31)CCC2 | i | i | i | 67.0 | i | i
CCCC(=O)NC(c1cccs1)c1cc(Cl)c2cccnc2c1O (configuration not stated) | i | i | i | 78 | i | i
CN(C)S(=O)(=O)c1cccc(NC(=O)CSc2cccc3cccnc23)c1 | i | i | i | 60.2 | i | i
O=C(CCCc1ccccc1)N1CCN(C2CCCCC2)CC1 | i | i | i | i | i | i
CC1(C)Nc2ccc(O)cc2-c2c1ssc2=S | i | i | i | i | i | i
Cc1ccc2nc(NC(=O)C3CCN(S(=O)(=O)c4cc([N+](=O)[O-])ccc4Cl)CC3)sc2c1 | i | i | i | 67.2 | i | i
COc1ccc(CC(=O)Nc2nc(-c3ccncc3)cs2)cc1 | i | i | i | 67 | i | i
COc1ccccc1-c1nnc(Nc2nc3c(OC)cccc3s2)o1 | i | i | i | 63 | i | i
O=C(Nc1ccc(NC(=O)c2ccc(S(=O)(=O)c3ccccc3)cc2)cc1)c1ccccc1 | 46 | i | nt | i | nt | nt
CC(CCN(C)C)OC(=O)c1ccc(C(C)c2ccccc2)o1 (configuration not stated) | i | i | i | 72 | i | i
